According to article PMC4973392 (Angewandte Chemie (International ed. in English), 2016):

Columns and labels:
RanGAP1 sumoylation = assay: conjugation of SUMO to recombinant protein fragment of RanGAP1; format: biochemical
Ubc9-E42A mutant = Ubc9-E42A mutant (Homo sapiens, UniProt P63279, E42A); assay: sumoylation of fluorescent substrate peptide with Ubc9-E42A mutant; format: biochemical; conditions: at any concentration
IκBα sumoylation = assay: conjugation of SUMO to full-length recombinant IκBα; format: biochemical
E2-SUMO thioester = E2-SUMO thioester (Homo sapiens, UniProt P63279); assay: E2-SUMO thioester formation with fluorescently labeled SUMO-1; format: biochemical; conditions: at concentrations that correlated well with the IC50
Sequence of E2-SUMO thioester (P63279 whole entry): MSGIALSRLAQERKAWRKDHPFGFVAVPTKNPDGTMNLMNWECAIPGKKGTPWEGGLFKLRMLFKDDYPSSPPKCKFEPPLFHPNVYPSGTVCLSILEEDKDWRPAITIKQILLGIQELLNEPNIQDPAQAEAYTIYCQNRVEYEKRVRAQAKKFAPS

Ubc9-K59A mutant = Ubc9-K59A mutant (Homo sapiens, UniProt P63279, K59A); assay: sumoylation of fluorescent substrate peptide with Ubc9-K59A mutant; format: biochemical; conditions: at any concentration
Sequence of Ubc9-K59A mutant (P63279 whole entry K59A): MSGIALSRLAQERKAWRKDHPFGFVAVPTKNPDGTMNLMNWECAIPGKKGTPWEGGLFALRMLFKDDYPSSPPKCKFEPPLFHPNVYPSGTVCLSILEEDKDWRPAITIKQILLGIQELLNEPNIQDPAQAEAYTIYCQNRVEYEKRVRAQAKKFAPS

Ubc9 [1] = target: T1, Ubc9 (Homo sapiens, UniProt P63279); format: biochemical; conditions: SUMO-1 conjugation to peptide substrate
T1 sequence (P63279 whole entry): as the sequence (P63279 whole entry) above

E1-SUMO thioester = target: T2, E1-SUMO thioester (Homo sapiens, UniProt Q9UBE0+Q9UBT2); assay: E1-SUMO thioester formation with fluorescently labeled SUMO-1; format: biochemical; conditions: at relevant concentrations
T2 sequence (Q9UBE0 1-346): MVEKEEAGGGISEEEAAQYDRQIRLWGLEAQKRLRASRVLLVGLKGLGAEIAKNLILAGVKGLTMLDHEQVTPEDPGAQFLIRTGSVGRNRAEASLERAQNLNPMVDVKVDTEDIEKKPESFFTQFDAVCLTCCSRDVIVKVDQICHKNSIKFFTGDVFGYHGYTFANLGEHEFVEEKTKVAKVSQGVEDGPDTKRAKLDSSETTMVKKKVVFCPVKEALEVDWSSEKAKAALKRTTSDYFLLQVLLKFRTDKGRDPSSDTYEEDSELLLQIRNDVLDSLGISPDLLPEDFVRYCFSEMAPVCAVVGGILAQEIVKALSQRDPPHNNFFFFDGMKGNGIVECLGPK
T2 sequence (Q9UBT2 1-640): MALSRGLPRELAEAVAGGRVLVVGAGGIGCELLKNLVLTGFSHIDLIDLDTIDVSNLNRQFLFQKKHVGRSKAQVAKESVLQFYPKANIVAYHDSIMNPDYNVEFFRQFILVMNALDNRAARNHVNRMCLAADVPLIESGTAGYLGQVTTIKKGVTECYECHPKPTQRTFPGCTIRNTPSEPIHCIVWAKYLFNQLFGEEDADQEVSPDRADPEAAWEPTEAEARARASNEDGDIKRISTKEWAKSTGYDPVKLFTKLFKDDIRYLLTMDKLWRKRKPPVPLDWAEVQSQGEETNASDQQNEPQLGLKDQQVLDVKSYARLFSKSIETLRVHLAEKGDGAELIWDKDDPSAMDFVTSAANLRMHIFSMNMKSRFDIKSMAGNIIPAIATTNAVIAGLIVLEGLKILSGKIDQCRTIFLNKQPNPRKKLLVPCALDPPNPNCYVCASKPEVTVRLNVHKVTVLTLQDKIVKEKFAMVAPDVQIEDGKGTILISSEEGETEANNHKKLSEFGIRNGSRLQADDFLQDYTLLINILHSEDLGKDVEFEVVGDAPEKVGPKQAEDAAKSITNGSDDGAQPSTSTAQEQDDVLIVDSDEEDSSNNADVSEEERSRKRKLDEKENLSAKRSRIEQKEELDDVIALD
Method in brief: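 E1–SUMO thioester formation was followed using fluorescently labeled SUMO-1 in the presence of the test compound. The negative-control lane omitted E1.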

Ubc9 [2] = target: T1, Ubc9; assay: 1H-15N HSQC NMR chemical shift perturbation; format: binding
Method in brief: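 1H-15N HSQC spectra recorded with 200 μM Ubc9 in a solution saturated with the test compound. Chemical shifts of selected residues were compared between apo and compound-bound protein.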

Sequence of Ubc9-E42A mutant (P63279 whole entry E42A): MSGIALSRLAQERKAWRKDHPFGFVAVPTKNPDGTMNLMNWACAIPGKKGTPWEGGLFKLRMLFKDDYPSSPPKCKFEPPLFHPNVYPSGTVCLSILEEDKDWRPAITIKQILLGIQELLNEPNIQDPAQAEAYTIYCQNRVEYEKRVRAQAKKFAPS

Oc1ccccc1-c1ccccc1O [compound 1, 2,2′-bisphenol]
effect on conjugation of SUMO to RanGAP1 fragment (RanGAP1 sumoylation): inhibited
inhibition of Ubc9 E42A mutant (Ubc9-E42A mutant): neither mutant was inhibited
effect on conjugation of SUMO to IκBα (IκBα sumoylation): inhibited
effect on formation of the E2-SUMO thioester (E2-SUMO thioester): inhibited
inhibition of Ubc9 K59A mutant (Ubc9-K59A mutant): neither mutant was inhibited
IC50 (Ubc9 [1]): 5.8 ± 0.1 mM
effect on formation of the E1-SUMO thioester (E1-SUMO thioester): no effect
binding to Ubc9 in solution (chemical shift perturbations) (Ubc9 [2]): specific binding
